Screening results as filed in PubChem.
Rows were chosen to be rich in hits. Some 3.5% of all compounds tested hit in one or more screens of this group.
MrgX1 ag = agonists of human MrgX1 receptor, primary screen, HEK293 cells, Fluo-4 calcium flux. B-score at 10 µM. Fluo-4 calcium fluorescence, agonist mode; hits give high values. Mas-related G-protein coupled receptor member X1 (Homo sapiens), Q96LB2. actives 0.44% (n = 310,000);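 active means calcium response B-score plate-corrected fluorescence ratio at least 3 library SD, with starting fluorescence B-score inside 5 SD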
Target sequence (Q96LB2 whole entry, looked up): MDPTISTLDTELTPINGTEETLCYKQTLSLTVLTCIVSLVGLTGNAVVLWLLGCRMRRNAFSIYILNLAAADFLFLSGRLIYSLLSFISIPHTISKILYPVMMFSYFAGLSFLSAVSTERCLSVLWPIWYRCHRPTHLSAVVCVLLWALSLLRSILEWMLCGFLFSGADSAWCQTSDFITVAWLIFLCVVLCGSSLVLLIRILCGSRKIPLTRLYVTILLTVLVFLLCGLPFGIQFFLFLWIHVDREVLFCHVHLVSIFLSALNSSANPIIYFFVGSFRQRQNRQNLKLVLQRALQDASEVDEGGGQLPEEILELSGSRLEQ
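Assay system: stable human MrgX1 HEK293 cell line. Quantity: 15,000 cells per well. Schedule: cells plated overnight, dye loaded 0.5 h 37 °C, 0.5 h room temperature. Detection: Fluo-4 NW calcium-flux fluorescence, kinetic read. Read-out basis: peak-minus-minimum fluorescence over baseline, converted to B scores. Control set: positive and negative control wells on each plate.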
RGS4 inh = RGS4 inhibitors, primary screen, cell-based, HEK293 M3R inducible RGS4, calcium flux | Regulator of G-protein signaling 4 (Homo sapiens), P49798 | Fluo-4 calcium flux; hits give high values; triggered by carbachol at its EC20 | AID 463165, 2010 | B-score at 10 µM | actives 0.45% (n = 310,000);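 active means B-score, a plate-corrected calcium signal, over three deviations above library mean, with baseline fluorescence within five deviations of library mean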;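 further: RGS4 expression induced by doxycycline in cells with stable M3 receptor; B-score is computed from the integrated fluorescence ratio over baseline after carbachol; higher B-score means a larger calcium signal and so more RGS4 inhibition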
Target sequence (P49798 whole entry, looked up): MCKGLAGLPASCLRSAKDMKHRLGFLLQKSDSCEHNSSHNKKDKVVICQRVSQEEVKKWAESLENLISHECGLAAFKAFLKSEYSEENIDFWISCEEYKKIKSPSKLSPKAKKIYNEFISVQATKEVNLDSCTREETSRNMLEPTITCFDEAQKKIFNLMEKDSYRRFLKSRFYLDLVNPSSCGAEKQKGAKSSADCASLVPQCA
RGS4 act = RGS4 potentiators or activators, primary screen, cell-based, HEK293 M3R inducible RGS4, calcium flux | carbachol calcium flux Fluo4; hits give low values | B-score at 10 µM | actives 0.92% (n = 310,000) | AID 463111, 2010;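 active means B-score of the integrated calcium signal more than 4 SD below the library mean, with starting fluorescence not abnormally high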;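 further: negative B-score means reduced calcium response which marks RGS4 activation or potentiation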
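Also added: carbachol at ECmax as muscarinic agonist stimulus; Assay system: HEK293 cells with stable M3R and inducible RGS4; Timing: overnight RGS4 induction, 30 min dye load 37 °C, 20 min compound RT; Measured by: Fluo4-AM (2 µM) calcium-flux fluorescence, kinetic read.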
MrgX1 antagonist = antagonists of human MrgX1 receptor, primary screen, HEK293 cells, Fluo-4 calcium flux. B-score at 10 µM. actives 1.3% (n = 310,000). Mas-related G-protein coupled receptor member X1 (Homo sapiens), Q96LB2. BAM8-22 antagonism; hits give low values. AID 588676, 2011;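 active means calcium-response B-score plate-corrected more than 3 library SD below zero, starting fluorescence within 5 deviations, no agonist response on first addition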;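 further: peak minus trough fluorescence over baseline after final BAM8-22 challenge near maximal dose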
MrgX1 allo act = positive allosteric modulators of MrgX1, primary screen, HEK293 cells, Fluo-4 calcium flux | FDSS; hits give high values | AID 588675, 2011 | B-score at 10 µM | actives 0.63% (n = 310,000);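 active means plate-corrected calcium response at least 3 library SD above typical, normal starting fluorescence, not activating the receptor alone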;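 further: compound read alongside a low EC10 to EC30 dose of BAM8-22 agonist; peak minus trough fluorescence over baseline measured at the second addition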
MrgX1 ag confirm = MrgX1 receptor agonists, duplicate retest, confirmation, HEK293 cells, Fluo-4 calcium flux; shares compounds with MrgX1 ag; Fluo-4 calcium fluorescence, FDSS; activation, % at 10 µM; actives 78% (n = 600);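 active means calcium signal rise, corrected for plate position, at least 3 library SD high, with starting brightness within 5 such deviations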
HEK293 Ca flux = nonspecific calcium signal in parental HEK293, confirmation, counter-screen for MrgX1 antagonist project, parental HEK293 cells, Fluo-4 calcium flux; fluorescence ratio F(max-min)/F0 at 10 µM; actives 2% (n = 4,000); shares compounds with MrgX1 antagonist; Fluo-4 calcium fluorescence, FDSS; AID 624111, 2012;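 active means duplicate-averaged calcium fluorescence ratio at least three times the standard deviation of buffer wells, a nonspecific response in parental cells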
HEK293 Ca counter = calcium response in parental HEK293 cells, primary screen, counter-screen for MrgX1 allosteric activator project, cell-based, Fluo-4 calcium flux, duplicate; shares compounds with MrgX1 antagonist; Fluo-4 fluorescence ratio; hits give high values; fluorescence ratio F(max-min)/F0 at 10 µM; actives 0.4% (n = 4,000);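 active means calcium fluorescence ratio, averaged over duplicates, at least 3 SD of the buffer-well ratio, meaning a nonspecific response in receptor-free cells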;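 further: untransfected parental HEK293 lacking MrgX1 used as counterscreen for MrgX1 allosteric activators; fluorescence change taken during the second addition on a kinetic imager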
HEK293 Ca cntr2 = calcium response in parental HEK293 cells, primary screen, counter-screen for MrgX1 agonist project, cell-based, Fluo-4 calcium flux, duplicate, agonist mode; shares compounds with MrgX1 antagonist; Fluo-4 calcium fluorescence (FDSS); hits give high values; fluorescence ratio F(max-min)/F0 at 10 µM; actives 8.7% (n = 4,000);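 active means calcium fluorescence ratio at least three times the spread of buffer wells, meaning a non-specific response in parental cells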
A number is an active result; 0 = inactive; - = no result given.

SMILES | MrgX1 ag | RGS4 inh | RGS4 act | MrgX1 antagonist | MrgX1 allo act | MrgX1 ag confirm | HEK293 Ca flux | HEK293 Ca counter | HEK293 Ca cntr2
Cc1ccc(S(=O)(=O)N2[C@@H](c3ccc(Cl)cc3)C(C(=O)O)=CC[C@H]2c2ccc3c(c2)OCO3)cc1 | 0 | - | - | 0 | 0 | - | - | - | -
CC(C)c1nnc(NC(=O)COc2ccccc2[N+](=O)[O-])s1 | 0 | 0 | 0 | 0 | 0 | - | - | - | -
Cc1cc(OCCn2ccnc2)cc(C)c1Cl | 0 | 0 | 0 | 0 | 0 | - | - | - | -
CC(C)Oc1ccc(C(=O)CCN2CCOCC2)cc1 | 65 | 0 | 0 | 0 | 0 | 0 | 0 | 0 | 0
COc1ccc(Br)cc1CSC(=N)N | 34 | 0 | 0 | 0 | 0 | 148% | 0 | 0 | 0
Cc1cc2cc3c(=O)[nH]c(=O)[nH]c3nc2cc1C | 0 | 0 | 0 | 0 | 0 | - | - | - | -
CC(C)(C)c1cc(C(c2cccnc2)N2CCN(CCO)CC2)cc(C(C)(C)C)c1O (configuration not stated) | 32 | 0 | 0 | 0 | 0 | 263% | 0 | 0 | 53
Cc1ccccc1Nc1nc(N)nc(CN2CCN(C(=O)c3ccccc3)CC2)n1 | 0 | 0 | 0 | 0 | 0 | - | - | - | -
O=C(N/C(=C/c1ccc(Br)cc1)C(=O)N1CCCCC1)c1ccccc1F | 0 | 0 | 0 | 0 | 0 | - | - | - | -
CC1(C)CC(=O)c2c(-c3cccnc3)n[nH]c2C1 | 29 | 0 | 0 | 0 | 0 | 0 | 0 | 0 | 0
Cc1ccccc1N1CCN(C2CCCN(C(=O)c3cnsn3)C2)CC1 (configuration not stated) | 0 | 0 | 0 | 0 | 0 | - | - | - | -
COc1ccc(OC)c(NC(=O)Nc2c(O)ccc3ccccc23)c1 | 29 | 0 | 0 | 0 | 0 | 0 | 0 | 0 | 0
COC(=O)c1c(NC(=O)CN2C(=O)NC3(CCc4ccccc4C3)C2=O)sc2c1CCCCC2 (configuration not stated) | 29.1 | 0 | 0 | 0 | 0 | 224.9% | 0 | 0 | 75.2
CCc1nnc(NC(=O)c2ccc3nc(CC)c(CC)nc3c2)s1 | 0 | 0 | 0 | 0 | 0 | - | - | - | -
O=C(O)CCCN1C(=O)/C(=C/c2ccncc2)SC1=S | 0 | 0 | 0 | 0 | 0 | - | - | - | -
Cc1cccc(C(=O)NC(=S)NNC(=O)c2ccccc2Cl)c1 | 105 | 0 | 0 | 0 | 0 | 776% | 0 | 0 | 149
Cc1ccccc1NC(=O)c1ccc2c(c1)OCCO2 | 0 | 0 | 0 | 0 | 0 | - | - | - | -
COc1cccc(-c2nnc(NC(=O)c3cccc(F)c3)o2)c1 | 27.6 | 0 | 0 | 0 | 0 | 686.1% | 0 | 0 | 107
CC(=O)NCCn1c(SCC(=O)NCCC2=CCCCC2)nc2ccccc2c1=O | 0 | 0 | 0 | 0 | 0 | - | - | - | -
CSc1ncccc1C(=O)NCCc1ccc(S(N)(=O)=O)cc1 | 33 | 0 | 0 | 0 | 0 | 0 | 0 | 0 | 0
Cc1ccc(C(=O)NNC(=S)NC(=O)c2ccco2)cc1 | 135 | 0 | 0 | 0 | 0 | 681% | 0 | 0 | 123
CCOC(=O)N1CCN(c2nc(-c3ccc(OC)cc3)no2)CC1 | 74 | 0 | 0 | 0 | 0 | 0 | 0 | 0 | 0
Cc1cccc(C(=O)NC(=S)NNC(=O)Cc2ccccc2)c1 | 119 | 0 | 0 | 0 | 0 | 638% | 0 | 0 | 137
